Laboratory results: ChEMBL document CHEMBL1123499, “Synthesis, saludiuretic, and antihypertensive activity of 6,7-disubstituted 1(2H)- and 3,4-dihydro-1(2H)-phthalazinones” (1986)

Assays:
Rattus norvegicus [1] = species on record: Rattus norvegicus; assay: Compound was tested for antihypertensive activity in rat after 1 hr postdose; type: functional
Procedure, shortened: (§1)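 DOCA/saline hypertensive Sprague-Dawley rats (250-350 g), six per group, given 10 mg/kg doca s.c. daily with saline until systolic BP reached 170 mmHg (usually 3-4 weeks). Oral 25 mg/kg in 5 mL/kg 1% methylcellulose. Systolic BP by tail-cuff before and 1, 4, 24 h after; drop reported as mean ± SD.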

Rattus norvegicus [2] = species on record: Rattus norvegicus; assay: Compound was tested for antihypertensive activity in rat after 24 hr postdose; type: functional; procedure, shortened: as §1
Rattus norvegicus [3] = species on record: Rattus norvegicus; assay: Compound was tested for antihypertensive activity in rat after 4 hr postdose; type: functional; procedure, shortened: as §1
Rattus norvegicus [4] = species on record: Rattus norvegicus; assay: Diuretic activity in rats at time intervals of 0-24 hours; type: functional, Urine
Procedure, shortened: (§2)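 Male Sabra rats (170-200 g), starved 18 h, given 50 mg/kg by stomach tube in saline (25 mL/kg load), eight per compound, saline and furosemide controls run alongside. Held two per metabolic cage at 22 °C without food or water. Urine volume measured at 5 and 24 h collections.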

Rattus norvegicus [5] = species on record: Rattus norvegicus; assay: Diuretic activity in rats at time intervals of 0-5 hours; type: functional, Urine; procedure, shortened: as §2
Rattus norvegicus [6] = species on record: Rattus norvegicus; assay: Diuretic activity in rats at time intervals of 5-24 hours; type: functional, Urine; procedure, shortened: as §2
Rattus norvegicus [7] = species on record: Rattus norvegicus; assay: Saluretic activity in rats after 5-24 hours, as sodium ion concentration in urine; type: functional
Procedure, shortened: (§3)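 Male Sabra rats (170-200 g), fasted 18 h, dosed orally 50 mg/kg in saline at 25 mL/kg, eight per compound, two per metabolic cage, no food or water. Urine collected 5 and 24 h after dosing and centrifuged. Chloride titrated with Hg(NO3)2/diphenylcarbazone after HNO3 acidification; Na+ and K+ by atomic absorption.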

Rattus norvegicus [8] = species on record: Rattus norvegicus; assay: Saluretic activity in rats after 0-24 hours, as chloride ion concentration in urine; type: functional; procedure, shortened: as §3
Rattus norvegicus [9] = species on record: Rattus norvegicus; assay: Saluretic activity in rats after 0-24 hours, as potassium ion concentration in urine; type: functional; procedure, shortened: as §3
Rattus norvegicus [10] = species on record: Rattus norvegicus; assay: Saluretic activity in rats after 0-24 hours, as sodium ion concentration in urine; type: functional; procedure, shortened: as §3
Rattus norvegicus [11] = species on record: Rattus norvegicus; assay: Saluretic activity in rats after 0-5 hours, as chloride ion concentration in urine; type: functional; procedure, shortened: as §3
Rattus norvegicus [12] = species on record: Rattus norvegicus; assay: Saluretic activity in rats after 0-5 hours, as sodium ion concentration in urine; type: functional; procedure, shortened: as §3
Rattus norvegicus [13] = species on record: Rattus norvegicus; assay: Saluretic activity in rats after 5-24 hours, as chloride ion concentration in urine; type: functional; procedure, shortened: as §3
Rattus norvegicus [14] = species on record: Rattus norvegicus; assay: Saluretic activity in rats after 5-24 hours, as potassium ion concentration in urine; type: functional; procedure, shortened: as §3
Rattus norvegicus [15] = species on record: Rattus norvegicus; assay: Saluretic activity in rats after 0-5 hours, as potassium ion concentration in urine; type: functional; procedure, shortened: as §3
Rattus norvegicus [16] = species on record: Rattus norvegicus; assay: Saluretic activity in rats after 0-24 hours, as ratio of Na+/K+ ion concentration in urine; type: functional; procedure, shortened: as §3
Rattus norvegicus [17] = species on record: Rattus norvegicus; assay: Saluretic activity in rats after 0-5 hours, as ratio of Na+/K+ ion concentration in urine; type: functional; procedure, shortened: as §3
Rattus norvegicus [18] = species on record: Rattus norvegicus; assay: Saluretic activity in rats after 5-24 hours, as ratio of Na+/K+ ion concentration in urine; type: functional; procedure, shortened: as §3

| SMILES | Decrease in blood pressure (Rattus norvegicus [1]) | Decrease in blood pressure (Rattus norvegicus [2]) | Decrease in blood pressure (Rattus norvegicus [3]) | Diuretic activity (Rattus norvegicus [4]) | Diuretic activity (Rattus norvegicus [5]) | Diuretic activity (Rattus norvegicus [6]) | Saluretic activity (Rattus norvegicus [7]) | Saluretic activity (Rattus norvegicus [8]) | Saluretic activity (Rattus norvegicus [9]) | Saluretic activity (Rattus norvegicus [10]) | Saluretic activity (Rattus norvegicus [11]) | Saluretic activity (Rattus norvegicus [12]) | Saluretic activity (Rattus norvegicus [13]) | Saluretic activity (Rattus norvegicus [14]) | Saluretic activity (Rattus norvegicus [15]) | Ratio (Rattus norvegicus [16]) | Ratio (Rattus norvegicus [17]) | Ratio (Rattus norvegicus [18]) |
| --- | --- | --- | --- | --- | --- | --- | --- | --- | --- | --- | --- | --- | --- | --- | --- | --- | --- | --- |
| CN1NCc2cc(Cl)c(S(N)(=O)=O)cc2C1=O | 31.3 mmHg | 22.7 mmHg | 45 mmHg | 11.8 mL | 5 mL | 6.8 mL | 5.98 m equiv kg-1 | 9.35 m equiv kg-1 | 7.82 m equiv kg-1 | 10.43 m equiv kg-1 | 6.2 m equiv kg-1 | 4.45 m equiv kg-1 | 3.15 m equiv kg-1 | 5.27 m equiv kg-1 | 2.55 m equiv kg-1 | 1.33 | 1.74 | 1.13 |
| Cn1ncc2cc(S(N)(=O)=O)c(Cl)cc2c1=O | 29.7 mmHg | 19.3 mmHg | 47 mmHg | 4.8 mL | 2.2 mL | 2.6 mL | 5.26 m equiv kg-1 | 7.22 m equiv kg-1 | 5.16 m equiv kg-1 | 7.84 m equiv kg-1 | 2.22 m equiv kg-1 | 2.58 m equiv kg-1 | 5 m equiv kg-1 | 3.92 m equiv kg-1 | 1.24 m equiv kg-1 | 1.52 | 2.1 | 1.34 |
| NS(=O)(=O)c1cc2c(O)nncc2cc1Cl | 13.7 mmHg | 38 mmHg | 33.7 mmHg | 11.3 mL | 7.7 mL | 3.6 mL | 4.21 m equiv kg-1 | 13.97 m equiv kg-1 | 5.06 m equiv kg-1 | 12.37 m equiv kg-1 | 9.87 m equiv kg-1 | 8.16 m equiv kg-1 | 4.1 m equiv kg-1 | 2.51 m equiv kg-1 | 2.55 m equiv kg-1 | 2.44 | 3.18 | 1.68 |
| Cn1ncc2cc(Cl)c(S(N)(=O)=O)cc2c1=O | 31.7 mmHg | 26.3 mmHg | 47.7 mmHg | 8.8 mL | 6.1 mL | 2.7 mL | 2.4 m equiv kg-1 | 9.57 m equiv kg-1 | 4.76 m equiv kg-1 | 11.1 m equiv kg-1 | 7.27 m equiv kg-1 | 8.7 m equiv kg-1 | 2.3 m equiv kg-1 | 2.09 m equiv kg-1 | 2.67 m equiv kg-1 | 2.33 | 3.27 | 1.15 |
